Common to all, as to type: cell-based
For assay [1], the target named is Transient receptor potential cation channel subfamily V member 1 (Rattus norvegicus) (UniProt O35433). The experiment in a line: Partial antagonist activity at rat TRPV1 expressed in HEK293 cells assessed as effect on capsaicin-induced inward current at 1 uM by whole-cell patch clamp method (reference value: -480.7 +/- 96.9 pA/pF). A digest of the protocol:
(§1)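 HEK293 cells transiently expressing rat TRPV1 (EGFP cotransfected) were patched in whole-cell mode 1 day post-transfection. Cells were held at −60 mV in Ca2+-containing standard bath (pH 7.4) at ~25 °C. Capsaicin-evoked peak current amplitude was quantified. Sigmoidal curve fitting gave EC50 or IC50 values.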
Background: Patch clamp records ionic current or voltage across a cell membrane.

For assay [2] the target is unchanged. The experiment in a line: Partial antagonist activity at rat TRPV1 expressed in HEK293 cells assessed as effect on capsaicin-induced inward current at 1 uM by whole-cell patch clamp method (reference value: -431 +/- 43.1 pA/pF). The method in brief: as §1
Assay [3] shares this target. Nature of the assay: Agonist activity at rat TRPV1 channel expressed in HEK293 cells assessed as induction of inward current at 10 uM and -60 mV holding potential by whole-cell patch-clamp method. The method in brief:
(§2)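 Rat TRPV1 cDNA and an EGFP reporter were cotransfected into HEK293 cells, with recording 1 day later. Whole-cell voltage clamp was run at room temperature (~25 °C) in standard bath (2 mM CaCl2, pH 7.4) with a KCl/MgATP/EGTA pipette solution. Steps from −100 to +100 mV (100 ms) gave I–V curves. Agonist was applied until desensitization, and peak current was scored. EC50 came from a sigmoidal fit.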

For assay [4] the target is unchanged. Nature of the assay: Agonist activity at rat TRPV1 channel expressed in HEK293 cells assessed as outward rectifying current at 10 uM and -60 mV holding potential by whole-cell patch-clamp method. The method in brief:
as §2

Assay [5] shares this target. The experiment in a line: Partial antagonist activity at rat TRPV1 expressed in HEK293 cells assessed as effect on capsaicin-induced inward current at 0.1 uM by whole-cell patch clamp method (reference value: -327.4 +/- 52.3 pA/pF). The method in brief: as §1
Assay [6] shares this target. The experiment in a line: Partial antagonist activity at rat TRPV1 expressed in HEK293 cells assessed as effect on capsaicin current density at 0.5 uM pretreated for 180 sec followed by capsaicin addition at -60 mV holding potential in presence of extracellular calcium by whole-cell patch-clamp method (reference value: -327.4 +/- 52.3 pA/pF). A digest of the protocol: as §1

Assay [7] has the same target. The experiment in a line: Partial antagonist activity at rat TRPV1 expressed in HEK293 cells assessed as effect on capsaicin-induced inward current at 0.6 uM by whole-cell patch clamp method (reference value: -431 +/- 43.1 pA/pF). A digest of the protocol: as §1
Assay [8] shares this target. Nature of the assay: Agonist activity at rat TRPV1 channel expressed in HEK293 cells assessed as reversal potential at 10 uM and -60 mV holding potential by whole-cell patch-clamp method. A digest of the protocol: as §2
For assay [9] the target is unchanged. Nature of the assay: Partial antagonist activity at rat TRPV1 expressed in HEK293 cells assessed as effect on capsaicin-induced inward current at 0.1 uM by whole-cell patch clamp method (reference value: -7 +/- 2.6 pA/pF). The method in brief: as §1
For assay [10] the target is unchanged. Nature of the assay: Partial antagonist activity at rat TRPV1 expressed in HEK293 cells assessed as effect on capsaicin-induced inward current at 0.6 uM by whole-cell patch clamp method (reference value: -[…] +/- […] pA/pF).
Assay [11] shares this target. The experiment in a line: Partial antagonist activity at rat TRPV1 expressed in HEK293 cells assessed as inhibition of proton-induced channel current at 1 or 50 uM and -60 mV holding potential pretreated for 60 secs prior to proton-challenge by whole-cell patch clamp method (reference value: 185.1 +/- 38.6 pA/pF). The method in brief:
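Proton-activated currents were recorded in rat TRPV1-expressing HEK293 cells held at −60 mV in whole-cell mode, with bath buffered to pH 6 with 10 mM MES, at ~25 °C. Peak current amplitude was the read-out.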

For assay [12] the target is unchanged. Nature of the assay: Partial antagonist activity at rat TRPV1 expressed in HEK293 cells assessed as effect on capsaicin-induced inward current at 0.1 uM by whole-cell patch clamp method (reference value: -151.2 +/- 33 pA/pF). The method in brief:
as §1

Assay [13] has the same target. The experiment in a line: Partial antagonist activity at rat TRPV1 expressed in HEK293 cells assessed as effect on capsaicin-induced inward current at 10 uM by whole-cell patch clamp method (reference value: -151.2 +/- 33 pA/pF). A digest of the protocol:
as §1

Assay [14] shares this target. The experiment in a line: Partial antagonist activity at rat TRPV1 expressed in HEK293 cells assessed as effect on capsaicin-induced inward current at 1 uM by whole-cell patch clamp method (reference value: -7 +/- 2.6 pA/pF). The method in brief:
as §1

Assay [15] has the same target. The experiment in a line: Partial antagonist activity at rat TRPV1 expressed in HEK293 cells assessed as effect on capsaicin-induced inward current at 1 uM by whole-cell patch clamp method (reference value: -[…] +/- […] pA/pF).
For assay [16] the target is unchanged. The experiment in a line: Partial antagonist activity at rat TRPV1 expressed in HEK293 cells assessed as effect on capsaicin current density at 10 uM at -60 mV holding potential in absence of extracellular calcium by whole-cell patch-clamp method (reference value: -2407.7 +/- 850.6 pA). A digest of the protocol: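 Whole-cell clamp at −60 mV was done on rat TRPV1-transfected HEK293 cells (1 day) using a calcium-free bath (5 mM EGTA, no CaCl2, pH 7.4) at ~25 °C. Capsaicin-evoked peak current was measured.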

For assay [17] the target is unchanged. Nature of the assay: Partial antagonist activity at rat TRPV1 expressed in HEK293 cells assessed as effect on capsaicin-induced inward current at 10 uM by whole-cell patch clamp method. The method in brief: as §1
Assay [18] has the same target. The experiment in a line: Partial antagonist activity at rat TRPV1 expressed in HEK293 cells assessed as effect on capsaicin-induced inward current at 10 uM by whole-cell patch clamp method (reference value: -431 +/- 43.1 pA/pF). The method in brief:
as §1

Assay [19] shares this target. The experiment in a line: Partial antagonist activity at rat TRPV1 expressed in HEK293 cells assessed as effect on capsaicin current density at 1 uM pretreated for 180 sec followed by capsaicin addition at -60 mV holding potential in presence of extracellular calcium by whole-cell patch-clamp method (reference value: -327.4 +/- 52.3 pA/pF). The method in brief:
as §1

For assay [20] the target is unchanged. Nature of the assay: Partial antagonist activity at rat TRPV1 expressed in HEK293 cells assessed as effect on capsaicin-induced inward current at 1 uM by whole-cell patch clamp method (reference value: -327.4 +/- 52.3 pA/pF). A digest of the protocol:
as §1

Active and inactive are the calls of the source. The calls are words filed in the database; no cut-off is given here.

Chain of Transient receptor potential cation channel subfamily V member 1 (Rattus norvegicus) (O35433 whole entry): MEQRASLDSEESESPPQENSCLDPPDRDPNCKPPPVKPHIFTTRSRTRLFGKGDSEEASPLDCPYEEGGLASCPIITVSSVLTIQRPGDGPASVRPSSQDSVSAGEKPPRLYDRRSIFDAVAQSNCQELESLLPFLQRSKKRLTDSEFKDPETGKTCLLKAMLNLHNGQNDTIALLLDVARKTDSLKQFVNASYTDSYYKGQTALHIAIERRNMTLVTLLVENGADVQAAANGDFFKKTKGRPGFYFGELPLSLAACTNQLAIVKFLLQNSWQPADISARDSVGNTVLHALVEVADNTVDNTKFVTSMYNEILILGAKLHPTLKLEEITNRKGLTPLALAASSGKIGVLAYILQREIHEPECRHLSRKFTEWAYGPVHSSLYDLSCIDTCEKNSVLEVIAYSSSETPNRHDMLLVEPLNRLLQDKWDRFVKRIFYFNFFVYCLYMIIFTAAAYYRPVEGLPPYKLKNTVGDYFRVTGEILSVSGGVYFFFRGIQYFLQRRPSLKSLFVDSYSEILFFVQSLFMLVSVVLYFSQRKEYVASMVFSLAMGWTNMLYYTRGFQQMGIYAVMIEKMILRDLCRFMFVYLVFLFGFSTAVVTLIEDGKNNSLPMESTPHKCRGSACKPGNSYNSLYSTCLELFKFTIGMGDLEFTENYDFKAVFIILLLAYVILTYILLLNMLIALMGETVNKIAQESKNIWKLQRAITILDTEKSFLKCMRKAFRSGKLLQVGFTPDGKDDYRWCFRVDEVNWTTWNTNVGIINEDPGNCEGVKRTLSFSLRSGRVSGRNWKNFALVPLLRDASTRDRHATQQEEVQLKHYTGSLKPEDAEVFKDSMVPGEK

In the case of `CN1c2ccccc2C(=O)N2CCc3c([nH]c4ccccc34)C21` (stereo not given), the Activity in [1] is -296 pA/pF; in [2] it was -260 pA/pF; in assay [5], -236 pA/pF; in assay [6] it was -143 pA/pF; in assay [7] it was -328 pA/pF; in assay [8] it was 0 mV. Further, the Activity in [9] was -6.4 pA/pF; in [10], -528 pA/pF; in [11] it was -49.1 pA/pF; in assay [12], -94.8 pA/pF; in assay [13], -172 pA/pF; in assay [14], -81.7 pA/pF. For the same molecule, the Activity in [15] was -370 pA/pF; in assay [16], -2400 pA/pF; in assay [17], -439 pA/pF; in assay [18], -237 pA/pF; in assay [19], -132 pA/pF; in assay [20], -195 pA/pF. The result in assay [3] and in assay [4] was Active.
